From ChEMBL document CHEMBL1157342, “Isolation of gelsedine-type indole alkaloids from Gelsemium elegans and evaluation of the cytotoxic activity of gelsemium alkaloids for A431 epidermoid carcinoma cells” (J Nat Prod, 2006)
pEC50: −log10 of the molar value.

These molecules were tested on A-431 (assay: Cytotoxicity against human A431 cells after 48 hrs by trypan blue test). Settings: A-431, 48 h.
Format: functional, cell-based
In short: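 A431 human epidermoid carcinoma cells were grown at 5% CO2, 37 °C, seeded in 12-well plates at 1 × 10^5 cells/well and treated at semiconfluence (about 5 × 10^5 cells/well). DMSO stocks (100 mM) were diluted in serum-free RPMI-1640 to 10 nM–100 µM final, with DMSO below 0.1%. After 48 h, cells were counted in a Bürker-Türk chamber with trypan blue. Survival was expressed as % of untreated control. EC50 was taken from three independent experiments, mean ± SEM.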

SMILES	pEC50
CC[C@H]1N[C@H]2C[C@@]3(C(=O)N(OC)c4cc(OC)ccc43)[C@H]3C[C@@H]1[C@@H]2CO3 [GELSEMICINE]	6.12
C/C=C1\CN2[C@H]3Cc4c([nH]c5ccccc45)[C@@H]2C[C@@H]1C3(CO)C(=O)OC (some centres undefined)	< 4.00
CCC1=N[C@H]2C[C@@]3(C(=O)N(OC)c4ccccc43)[C@H]3C[C@@H]1[C@@H]2CO3 [GELSENICINE]	4.43
CCC1=N[C@H]2C[C@@]3(C(=O)N(OC)c4ccccc43)[C@@H]3OC[C@H]2[C@@]1(O)[C@H]3OC(C)=O	4.44
CCC(=O)[C@]12N[C@H]3C[C@@]4(C(=O)N(OC)c5ccccc54)[C@H](OC[C@H]31)[C@@H]2O [GELSEMOXONINE]	< 4.00
CCC1=N[C@H]2C[C@@]3(C(=O)N(OC)c4cc(OC)ccc43)[C@@H]3OC[C@H]2[C@H]1[C@H]3O	< 4.00
CC[C@H]1N[C@H]2C[C@@]3(C(=O)N(OC)c4ccccc43)[C@H]3C[C@@H]1[C@@H]2CO3 [GELSEDINE]	6.46
C=C[C@]12CN(C)[C@@H]3[C@H]4CO[C@H](C[C@H]41)[C@]1(C(=O)Nc4ccccc41)[C@@H]32 [GELSEMINE]	< 4.00
CCC1=N[C@H]2C[C@@]3(C(=O)N(OC)c4ccccc43)[C@@H]3OC[C@H]2[C@H]1[C@H]3OC(C)=O	6.60
CCC1=N[C@H]2C[C@@]3(C(=O)N(OC)c4ccccc43)[C@@H]3OC[C@H]2[C@H]1[C@H]3O	< 4.00
C/C=C1\CN(C)[C@H]2C[C@@]3(C(=O)N(OC)c4cc(OC)ccc43)[C@H]3C[C@@H]1[C@@H]2CO3	< 4.00
C/C=C1\CN(C)[C@H]2C[C@@]3(C(=O)N(OC)c4ccccc43)[C@H]3C[C@@H]1[C@@H]2CO3 [HUMANTENINE]	< 4.00
C=C[C@@]12CN(C)[C@H]3C[C@]14C(=Nc1ccccc14)[C@@H]1C[C@@H]2[C@@H]3CO1 [KOUMINE]	< 4.00
CCC1=N[C@H]2C[C@@]3(C(=O)N(OC)c4ccccc43)[C@@H]3OC[C@H]2[C@@]1(O)[C@H]3O	5.89
